Drawing on ChEMBL document CHEMBL3112519, “Degrasyn-like symmetrical compounds: possible therapeutic agents for multiple myeloma (MM-I)” (Bioorg Med Chem, 2014), this text covers IC50 and inhibition for 39 compounds.

Active and inactive are the calls of the source. The calls are words filed in the database; no cut-off is given here.

By IC50 is commonly meant the concentration that inhibits the measured activity by half. In general, inhibition refers to how much of the control response was suppressed.

Test [1] is described as follows: Cytotoxicity against human MM1S cells after 72 hrs by MTT assay. It counts as functional, cell-based. The following applies: MM1.S. The method, boiled down: (§1)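 Cells were grown in RPMI 1640 with 10% heat-inactivated FBS and 2 mM glutamine. Non-adherent cells were seeded at 20,000 per well and adherent cells at 5,000. Compounds were serially diluted in medium from a final top concentration of 10 μM (DMSO ≤0.1%), with vehicle controls, and incubated at 37 °C for 72 h. MTT was added for 2 h, then SDS/DMF lysis (pH 4.7) for 6 h, and OD570 was read. IC50 was taken from the concentration range.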
In general terms: Tetrazolium assays rely on reduction of a dye to a coloured formazan, in cell work by metabolically active cells.

Test [2] can be described thus: Cytotoxicity against human MM1S cells at 10 uM after 72 hrs by MTT assay. It counts as functional. The following applies: MM1.S. The method, boiled down: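 MM1.S cells were grown in RPMI 1640 with 10% heat-inactivated FBS and 2 mM glutamine and plated at 20,000 cells per well. They were exposed to a single 10 μM final concentration (DMSO ≤0.1%) or vehicle for 72 h at 37 °C. MTT was added for 2 h, followed by SDS/DMF lysis for 6 h and OD570 reading. Percent growth inhibition was calculated against vehicle.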

A short description of test [3]: Cytotoxicity against human Mino cells after 72 hrs by MTT assay. It counts as functional, cell-based. The procedure, abridged: as §1
The target of test [4] is T1, Ubiquitin carboxyl-terminal hydrolase 9X (Homo sapiens, UniProt Q93008). The experiment in a line: Inhibition of human recombinant N-terminal His6-Smt3-fusion-tagged Usp9x catalytic domain expressed in Escherichia coli using Ub-AMC as substrate incubated for 30 mins prior to substrate addition by fluorescence assay.
Test [5] concerns the target T1, Ubiquitin carboxyl-terminal hydrolase 9X. The test can be described thus: Inhibition of Usp9x in human Z138 cells using HA-Ub vinyl-sulfone as substrate at 1.25 to 5 uM after 4 hrs by immunoblotting analysis. It counts as cell-based. A general note: A western blot detects proteins with antibodies after separation by electrophoresis.
For test [6], the system named is K562. The experiment in a line: Cytotoxicity against human K562 cells after 72 hrs by MTT assay. It counts as functional, cell-based. The following applies: K562, 72 h. The procedure, abridged: as §1
In test [7] the test system is A-375. The experiment in a line: Cytotoxicity against human A375 cells after 72 hrs by MTT assay. The format is functional, cell-based. The following applies: A-375, 72 h. The method, boiled down:
as §1

Test [8] has as its target Tyrosine-protein kinase JAK2 (Homo sapiens) (UniProt O60674). The experiment in a line: Inhibition of human JAK2 kinase at 10000 nM.
The species named for test [9] is Homo sapiens. The experiment in a line: Inhibition of human Bcr-Abl kinase at 10000 nM.
Test [10] has as its target Mast/stem cell growth factor receptor Kit (Homo sapiens) (UniProt P10721). The test can be described thus: Inhibition of human c-kit kinase at 10000 nM.

T1 sequence (Q93008 whole entry, the tested form may be a part): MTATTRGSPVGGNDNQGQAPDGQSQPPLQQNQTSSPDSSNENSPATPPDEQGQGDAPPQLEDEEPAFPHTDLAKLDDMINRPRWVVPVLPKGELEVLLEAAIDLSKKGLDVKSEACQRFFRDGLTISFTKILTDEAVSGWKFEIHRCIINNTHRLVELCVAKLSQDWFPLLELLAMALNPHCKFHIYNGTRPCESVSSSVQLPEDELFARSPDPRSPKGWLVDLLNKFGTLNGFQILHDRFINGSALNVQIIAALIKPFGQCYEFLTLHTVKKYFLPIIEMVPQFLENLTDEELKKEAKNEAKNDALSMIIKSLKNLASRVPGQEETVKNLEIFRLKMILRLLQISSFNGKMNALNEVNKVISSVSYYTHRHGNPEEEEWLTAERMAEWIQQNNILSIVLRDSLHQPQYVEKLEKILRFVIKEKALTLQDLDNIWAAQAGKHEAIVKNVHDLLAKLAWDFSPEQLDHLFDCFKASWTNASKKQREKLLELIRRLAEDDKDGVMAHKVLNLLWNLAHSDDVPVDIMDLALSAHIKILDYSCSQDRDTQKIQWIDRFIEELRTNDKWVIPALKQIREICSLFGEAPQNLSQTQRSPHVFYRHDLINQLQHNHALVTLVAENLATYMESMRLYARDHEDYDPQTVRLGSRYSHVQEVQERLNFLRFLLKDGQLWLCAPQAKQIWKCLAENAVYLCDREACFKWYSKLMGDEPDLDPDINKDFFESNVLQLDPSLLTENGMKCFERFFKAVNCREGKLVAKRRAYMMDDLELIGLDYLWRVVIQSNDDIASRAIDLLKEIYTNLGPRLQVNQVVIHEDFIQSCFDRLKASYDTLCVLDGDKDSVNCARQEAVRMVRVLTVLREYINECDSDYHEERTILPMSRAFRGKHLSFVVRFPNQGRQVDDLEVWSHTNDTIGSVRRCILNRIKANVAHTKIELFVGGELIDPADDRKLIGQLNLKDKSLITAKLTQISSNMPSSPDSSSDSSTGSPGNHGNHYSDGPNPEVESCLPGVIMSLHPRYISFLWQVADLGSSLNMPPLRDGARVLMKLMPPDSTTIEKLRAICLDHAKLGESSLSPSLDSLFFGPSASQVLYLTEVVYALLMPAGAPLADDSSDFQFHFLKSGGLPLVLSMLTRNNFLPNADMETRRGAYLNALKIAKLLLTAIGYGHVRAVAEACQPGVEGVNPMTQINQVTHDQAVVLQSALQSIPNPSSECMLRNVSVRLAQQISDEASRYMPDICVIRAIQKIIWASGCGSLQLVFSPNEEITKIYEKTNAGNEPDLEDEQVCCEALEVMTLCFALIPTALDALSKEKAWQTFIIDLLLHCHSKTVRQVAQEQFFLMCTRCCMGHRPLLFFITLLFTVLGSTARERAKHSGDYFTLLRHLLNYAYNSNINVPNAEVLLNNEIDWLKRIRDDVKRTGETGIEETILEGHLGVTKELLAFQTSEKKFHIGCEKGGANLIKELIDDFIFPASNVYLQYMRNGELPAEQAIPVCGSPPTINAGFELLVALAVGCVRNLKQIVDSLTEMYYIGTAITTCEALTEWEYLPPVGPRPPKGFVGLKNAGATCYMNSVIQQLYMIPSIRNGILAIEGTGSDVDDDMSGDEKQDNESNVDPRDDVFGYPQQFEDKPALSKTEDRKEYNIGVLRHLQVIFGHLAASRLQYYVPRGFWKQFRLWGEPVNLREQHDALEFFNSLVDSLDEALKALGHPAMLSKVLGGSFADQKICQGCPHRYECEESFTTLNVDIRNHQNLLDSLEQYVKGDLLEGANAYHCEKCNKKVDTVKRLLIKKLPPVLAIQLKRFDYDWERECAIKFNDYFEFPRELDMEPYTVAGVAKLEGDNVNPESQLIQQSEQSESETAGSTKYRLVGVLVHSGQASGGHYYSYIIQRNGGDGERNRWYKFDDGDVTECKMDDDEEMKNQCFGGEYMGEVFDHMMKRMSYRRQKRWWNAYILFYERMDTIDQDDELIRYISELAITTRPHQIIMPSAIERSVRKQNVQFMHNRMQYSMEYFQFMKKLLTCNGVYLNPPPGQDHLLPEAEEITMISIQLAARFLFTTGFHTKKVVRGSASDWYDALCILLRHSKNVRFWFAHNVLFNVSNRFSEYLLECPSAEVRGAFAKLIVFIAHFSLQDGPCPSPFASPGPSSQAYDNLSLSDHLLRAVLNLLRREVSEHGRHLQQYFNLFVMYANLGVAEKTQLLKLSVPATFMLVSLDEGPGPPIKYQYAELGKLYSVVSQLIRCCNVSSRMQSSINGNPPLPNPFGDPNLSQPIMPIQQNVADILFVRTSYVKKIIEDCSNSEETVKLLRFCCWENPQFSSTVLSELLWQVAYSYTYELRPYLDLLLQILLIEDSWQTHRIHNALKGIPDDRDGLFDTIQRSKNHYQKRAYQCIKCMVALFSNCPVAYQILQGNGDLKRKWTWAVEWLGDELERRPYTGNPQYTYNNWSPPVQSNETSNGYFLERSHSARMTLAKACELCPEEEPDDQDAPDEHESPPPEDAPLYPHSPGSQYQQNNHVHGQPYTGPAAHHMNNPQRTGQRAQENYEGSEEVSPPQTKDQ
Chain of Tyrosine-protein kinase JAK2 (Homo sapiens) (O60674 whole entry): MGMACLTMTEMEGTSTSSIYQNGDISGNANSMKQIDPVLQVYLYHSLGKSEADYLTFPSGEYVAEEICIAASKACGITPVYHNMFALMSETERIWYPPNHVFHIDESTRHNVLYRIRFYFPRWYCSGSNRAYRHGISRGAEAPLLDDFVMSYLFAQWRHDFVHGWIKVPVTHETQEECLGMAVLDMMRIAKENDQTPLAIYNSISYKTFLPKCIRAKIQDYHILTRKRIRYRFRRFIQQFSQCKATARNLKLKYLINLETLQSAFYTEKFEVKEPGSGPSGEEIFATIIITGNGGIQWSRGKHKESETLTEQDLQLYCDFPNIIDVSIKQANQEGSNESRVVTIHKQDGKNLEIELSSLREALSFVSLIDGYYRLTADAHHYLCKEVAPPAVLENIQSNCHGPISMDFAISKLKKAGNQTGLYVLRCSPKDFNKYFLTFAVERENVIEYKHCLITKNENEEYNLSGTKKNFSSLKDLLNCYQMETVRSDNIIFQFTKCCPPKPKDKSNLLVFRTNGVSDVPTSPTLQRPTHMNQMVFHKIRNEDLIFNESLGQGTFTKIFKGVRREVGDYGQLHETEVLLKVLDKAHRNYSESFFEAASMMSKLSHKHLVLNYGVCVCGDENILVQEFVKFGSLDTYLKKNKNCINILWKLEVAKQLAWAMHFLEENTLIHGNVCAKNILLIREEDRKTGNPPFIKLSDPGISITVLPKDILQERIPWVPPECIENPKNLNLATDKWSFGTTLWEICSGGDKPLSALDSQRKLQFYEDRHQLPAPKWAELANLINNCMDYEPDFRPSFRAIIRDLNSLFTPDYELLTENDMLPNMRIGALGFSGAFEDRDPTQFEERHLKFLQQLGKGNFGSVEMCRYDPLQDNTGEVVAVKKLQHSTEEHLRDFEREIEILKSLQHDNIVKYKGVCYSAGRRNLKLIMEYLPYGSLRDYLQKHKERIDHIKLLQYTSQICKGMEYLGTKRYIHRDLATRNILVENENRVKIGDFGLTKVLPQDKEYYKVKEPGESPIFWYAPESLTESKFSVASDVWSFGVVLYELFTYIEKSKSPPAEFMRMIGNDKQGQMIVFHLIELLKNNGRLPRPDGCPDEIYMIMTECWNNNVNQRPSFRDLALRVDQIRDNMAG
Chain of Mast/stem cell growth factor receptor Kit (Homo sapiens) (P10721 whole entry): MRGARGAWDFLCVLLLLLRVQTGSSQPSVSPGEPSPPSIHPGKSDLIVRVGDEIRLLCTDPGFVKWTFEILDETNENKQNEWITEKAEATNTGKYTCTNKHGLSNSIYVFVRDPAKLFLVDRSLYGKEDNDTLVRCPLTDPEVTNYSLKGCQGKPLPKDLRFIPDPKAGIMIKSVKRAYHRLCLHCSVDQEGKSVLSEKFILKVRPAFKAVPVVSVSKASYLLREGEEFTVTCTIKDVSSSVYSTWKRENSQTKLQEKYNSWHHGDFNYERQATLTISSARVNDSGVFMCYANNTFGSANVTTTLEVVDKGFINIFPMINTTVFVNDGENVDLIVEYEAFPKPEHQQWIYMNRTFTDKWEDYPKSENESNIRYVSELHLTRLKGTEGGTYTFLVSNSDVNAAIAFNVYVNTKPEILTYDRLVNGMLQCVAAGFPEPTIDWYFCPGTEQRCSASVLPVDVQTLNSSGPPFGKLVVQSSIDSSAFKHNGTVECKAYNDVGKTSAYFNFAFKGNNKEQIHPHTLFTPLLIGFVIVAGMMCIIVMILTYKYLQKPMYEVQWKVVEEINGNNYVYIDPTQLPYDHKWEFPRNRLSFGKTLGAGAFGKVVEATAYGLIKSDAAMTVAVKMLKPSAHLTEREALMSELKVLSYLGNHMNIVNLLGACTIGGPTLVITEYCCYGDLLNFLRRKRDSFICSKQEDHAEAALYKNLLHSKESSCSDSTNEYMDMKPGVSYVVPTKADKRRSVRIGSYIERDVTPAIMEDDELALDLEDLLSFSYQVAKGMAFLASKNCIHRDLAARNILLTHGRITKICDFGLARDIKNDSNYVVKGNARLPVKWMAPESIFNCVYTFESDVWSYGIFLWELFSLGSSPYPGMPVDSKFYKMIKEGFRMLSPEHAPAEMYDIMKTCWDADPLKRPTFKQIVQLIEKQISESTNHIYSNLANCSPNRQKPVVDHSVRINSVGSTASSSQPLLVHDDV

Regarding `N#C/C(=C\c1cccc(/C=C(\C#N)C(=O)N[C@@H](Cc2ccccc2)c2ccccc2)c1)C(=O)N[C@@H](Cc1ccccc1)c1ccccc1`, in test [1], the concentration for half-maximal inhibition (IC50) worked out at 620 nM.

Consider `CCC[C@H](NC(=O)/C(C#N)=C/c1cccc(/C=C(\C#N)C(=O)N[C@@H](CCC)c2ccccc2)c1)c1ccccc1`, for which 600 nM corresponded to half-maximal inhibition in test [1] (IC50).

Compound `CCC[C@H](NC(=O)/C(C#N)=C/c1cccc(/C=C(\C#N)C(=O)N[C@@H](CCC)c2ccccc2)n1)c1ccccc1` returned an IC50 in test [1] of 1200 nM.

`CC(C)c1ccc(/C=C(\C#N)C(=O)NCc2ccc(Cl)cc2)cc1` registered an inhibition at 10 µM in test [2] of 21%.

With `N#C/C(=C/c1csc2ccccc12)C(=O)NCc1cccc(CNC(=O)/C(C#N)=C\c2csc3ccccc23)c1`, the IC50 in test [1] is above 5000 nM.

On to `CCC[C@H](NC(=O)/C(C#N)=C/c1cccc(Br)n1)c1ccccc1`, for which the IC50 in test [3] is 800 nM; in [4], 5900 nM; in [1], 1200 nM; in test [6] it was 2400 nM; in test [7] it was 1700 nM. Besides, the inhibition result in [5] is “Active”. This compound registered an inhibition at 10 µM in [2] of 97%.

As to `CC[C@H](NC(=O)/C(C#N)=C/c1cccc(/C=C(\C#N)C(=O)N[C@@H](CC)c2ccccc2)c1)c1ccccc1`, in test [1], the midpoint of inhibition, the IC50, lay at 800 nM.

`C[C@H](NC(=O)/C(C#N)=C/c1cccs1)c1ccccc1` had an inhibition at 10 µM in test [2] of 14%.

As for `COc1ccc([C@H](C)NC(=O)/C(C#N)=C/c2cccc(/C=C(\C#N)C(=O)N[C@@H](C)c3ccc(OC)cc3)c2)cc1`, half-maximal inhibition in test [1] (IC50) was put at 1000 nM.

The compound `N#C/C(=C/c1cc(-c2ccccc2)cs1)C(=O)NCc1cccc(CNC(=O)/C(C#N)=C\c2cc(-c3ccccc3)cs2)c1` came in with a 50% inhibitory concentration (IC50) in test [1] above 5000 nM.

In [1], `C[C@H](NC(=O)/C(C#N)=C/c1cccc(/C=C(\C#N)C(=O)N[C@@H](C)c2ccccc2)n1)c1ccccc1` came in with a concentration for half-maximal inhibition (IC50) of 1280 nM.

Take `C[C@H](NC(=O)/C(C#N)=C/c1cccnc1)c1ccccc1`: the inhibition at 10 µM in test [2] came out at 44%.

`C[C@H](NC(=O)/C(C#N)=C/c1ccc(-c2ccccc2)cc1)c1ccccc1`: the inhibition at 10 µM in [2] came to 49%.

With `N#C/C(=C\c1ccccc1)C(=O)N1CCC(C(c2ccccc2)c2ccccc2)CC1`, testing at 10 µM in test [2] gave an inhibition of 14%.

In turn, `C[C@H](NC(=O)/C(C#N)=C/c1ccc(/C=C(\C#N)C(=O)N[C@@H](C)c2ccccc2Cl)cc1)c1ccccc1Cl` yielded an IC50 in test [1] above 5000 nM.

In test [1], `N#C/C(=C\c1cccc(/C=C(\C#N)C(=O)N[C@@H](CO)c2ccccc2)n1)C(=O)N[C@@H](CO)c1ccccc1` came in with an IC50 above 2000 nM.

In test [1], `N#C/C(=C/c1ccc2[nH]ccc2c1)C(=O)NCc1cccc(CNC(=O)/C(C#N)=C\c2ccc3[nH]ccc3c2)c1` yielded a 50% inhibitory concentration (IC50) above 5000 nM.

In the case of `COc1ccc(/C=C(/C#N)C(=O)NCc2cccc(CNC(=O)/C(C#N)=C\c3ccc(OC)c(OC)c3)c2)cc1OC`, the IC50 in test [1] came out at 2000 nM.

`N#C/C(=C\c1ccc(/C=C(\C#N)C(=O)N[C@@H](CO)c2ccccc2)cc1)C(=O)N[C@@H](CO)c1ccccc1`: inhibition in [1] was half-maximal at 2000 nM (IC50).

As to `C[C@H](NC(=O)/C(C#N)=C/c1cccc(/C=C(\C#N)C(=O)N[C@@H](C)c2ccccc2)c1)c1ccccc1`, the 50% inhibitory concentration (IC50) in test [3] was found to be 400 nM; in [1] it was 400 nM; in [6], 600 nM; in [7] it was 800 nM. Besides, in test [2], 10 µM produced 100% inhibition.

The compound `CCCCOc1ccc(/C=C(\C#N)C(=O)N[C@@H](C)c2ccccc2)cc1` returned an inhibition at 10 µM in test [2] of 31%.

Compound `N#C/C(=C\C=C\c1ccc(O)c(O)c1)C(=O)NCc1cccc(CNC(=O)/C(C#N)=C/C=C/c2ccc(O)c(O)c2)c1` yielded an IC50 in test [1] above 5000 nM.

Regarding `N#C/C(=C/c1cccc(Br)n1)C(=O)NCc1cccc(CNC(=O)/C(C#N)=C\c2cccc(Br)n2)c1`, the 50% inhibitory concentration (IC50) in [3] came out at 200 nM; in test [1] it was 240 nM; in test [6], 400 nM; in test [7], 600 nM. Besides, the inhibition entry in test [8], in [9] and in [10] was “inactive” throughout.

In the case of `N#C/C(=C/c1ccc([N+](=O)[O-])c(O)c1)C(=O)NCc1cccc(CNC(=O)/C(C#N)=C\c2ccc([N+](=O)[O-])c(O)c2)c1`, the IC50 in test [1] was found to be 700 nM.

With `N#C/C(=C/c1ccc(O)c(Br)c1)C(=O)NCc1cccc(CNC(=O)/C(C#N)=C\c2ccc(O)c(Br)c2)c1`, the half-maximal inhibitory concentration (IC50) in test [1] was above 10000 nM.

For `Cc1ccc(Cl)c(C=C(C#N)C(=O)NCc2cccc(CNC(=O)C(C#N)=Cc3c(Cl)ccc(C)c3F)c2)c1F`, the half-inhibitory concentration (IC50) in test [1] is 600 nM.

As for `N#C/C(=C/c1cc(Cl)c(Cl)cn1)C(=O)NCc1cccc(CNC(=O)/C(C#N)=C\c2cc(Cl)c(Cl)cn2)c1`, the half-inhibitory concentration (IC50) in test [1] came out at 1250 nM.

`C[C@H](NC(=O)/C(C#N)=C/c1cc(/C=C(\C#N)C(=O)N[C@@H](C)c2ccccc2)cc(/C=C(\C#N)C(=O)N[C@@H](C)c2ccccc2)c1)c1ccccc1` registered a half-inhibitory concentration (IC50) in test [1] of 700 nM.

Consider `N#C/C(=C/c1cnc[nH]1)C(=O)NCc1cccc(CNC(=O)/C(C#N)=C\c2cnc[nH]2)c1`, for which, in test [1], the half-maximal inhibitory concentration (IC50) was above 5000 nM.

As to `C[C@H](NC(=O)/C(C#N)=C/c1ccc(C(F)(F)F)cc1)c1ccccc1`, the inhibition at 10 µM in [2] turned out to be 63%.

The compound `COc1ccc(C(CC2CC2)NC(=O)/C(C#N)=C/c2cccc(/C=C(\C#N)C(=O)NC(CC3CC3)c3ccc(OC)cc3)c2)cc1` (racemic) displayed an IC50 in test [1] of 1200 nM.

`COC(=O)c1ccc(/C=C(\C#N)C(=O)N[C@@H](C)c2ccccc2)cc1` had an inhibition at 10 µM in test [2] of 67%.

Regarding `C[C@H](NC(=O)/C(C#N)=C/c1ccc(/C=C(\C#N)C(=O)N[C@@H](C)c2ccccc2)cc1)c1ccccc1`, in [1], the 50% inhibitory concentration (IC50) was above 5000 nM.

On to `N#C/C(=C/c1ccc(-c2cccs2)s1)C(=O)NCc1cccc(CNC(=O)/C(C#N)=C\c2ccc(-c3cccs3)s2)c1`, for which the concentration for half-maximal inhibition (IC50) in test [1] is above 5000 nM.

In turn, `N#C/C(=C/c1ccc(N2CCCCC2)cc1)C(=O)NCc1cccc(CNC(=O)/C(C#N)=C\c2ccc(N3CCCCC3)cc2)c1` yielded an IC50 in test [1] above 5000 nM.

On to `COc1cccc(/C=C(/C#N)C(=O)NCc2cccc(CNC(=O)/C(C#N)=C\c3cccc(OC)n3)c2)n1`, for which, in test [1], the IC50 is above 5000 nM.

For `N#C/C(=C\c1cccc(/C=C(\C#N)C(=O)N[C@@H](CO)c2ccccc2)c1)C(=O)N[C@@H](CO)c1ccccc1`, in [1], the concentration for half-maximal inhibition (IC50) was above 2000 nM.

The compound `CCCCCCOc1ccc(/C=C(/C#N)C(=O)NCc2cccc(CNC(=O)/C(C#N)=C\c3ccc(OCCCCCC)cc3)c2)cc1` showed a concentration for half-maximal inhibition (IC50) in test [1] of 5000 nM.

Take `N#C/C(=C/c1c[nH]c2ccccc12)C(=O)NCc1cccc(CNC(=O)/C(C#N)=C\c2c[nH]c3ccccc23)c1`: the IC50 in test [1] is above 5000 nM.
